Measurements reported in ChEMBL document CHEMBL4229372, “Synthesis and anti-mitotic activity of 2,4- or 2,6-disubstituted- and 2,4,6-trisubstituted-2H-pyrazolo[4,3-c]pyridines” (2018).
Activity calls are given as the source filed them. No cut-off for these calls is given here.

How the values were obtained:
MCF7 [1] = experiment: Growth inhibition of human MCF7 cells after 72 hrs by Calcein AM dye based fluorescence assay; assay type: functional; settings: MCF7, 72 h
In short: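 Cells in DMEM with 10% FBS at 37 °C, 5% CO2, treated in triplicate with six doses for 72 h. Calcein AM was added for 1 h and live-cell fluorescence read at 485/538 nm. GI50 was taken from dose-response curves.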

K562 [2] = experiment: Cell cycle arrest in human K562 cells assessed as accumulation at sub G1 phase at 10 uM after 24 hrs by propidium iodide staining-based flow cytometric analysis (reference value: 15%); assay type: functional
K562 [3] = experiment: Cell cycle arrest in human K562 cells assessed as accumulation at S phase at 10 uM after 24 hrs by propidium iodide staining-based flow cytometric analysis (reference value: 50.3%); assay type: functional
K562 [4] = experiment: Cell cycle arrest in human K562 cells assessed as accumulation at G2/M phase at 10 uM after 24 hrs by propidium iodide staining-based flow cytometric analysis (reference value: 15%); assay type: functional
MCF7 [5] = experiment: Cell cycle arrest in human MCF7 cells assessed as accumulation at sub G1 phase at 10 uM after 24 hrs by propidium iodide staining-based flow cytometric analysis (reference value: 7.1%); assay type: functional
In short: (§1)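 MCF-7 cells in DMEM with 10% FBS and penicillin/streptomycin at 37 °C, 5% CO2. Asynchronous cells were treated 24 h, PBS-washed, trypsinized and quenched with 0.1% trypsin inhibitor. Staining used 5× citrate/IGEPAL/spermine/Tris buffer (pH 7.6) with 50 μg/mL propidium iodide. DNA content was read by 488 nm flow cytometry and cell-cycle phases modelled.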

MCF7 [6] = experiment: Cell cycle arrest in human MCF7 cells assessed as accumulation at G1 phase at 10 uM after 24 hrs by propidium iodide staining-based flow cytometric analysis (reference value: 60.7%); assay type: functional; in short: as §1
MCF7 [7] = experiment: Cell cycle arrest in human MCF7 cells assessed as accumulation at S phase at 10 uM after 24 hrs by propidium iodide staining-based flow cytometric analysis (reference value: 34.1%); assay type: functional; in short: as §1
MCF7 [8] = experiment: Cell cycle arrest in human MCF7 cells assessed as accumulation at G2/M phase at 10 uM after 24 hrs by propidium iodide staining-based flow cytometric analysis (reference value: 5.3%); assay type: functional; in short: as §1
K562 [9] = experiment: Cell cycle arrest in human K562 cells assessed as accumulation at G2/M phase after 24 hrs by propidium iodide staining-based flow cytometric analysis; assay type: functional
K562 [10] = experiment: Cell cycle arrest in human K562 cells assessed as accumulation at G2/M phase assessed as accumulation of histone H3 phosphorylation at serine 10 residues at 5 uM after 24 hrs by propidium iodide staining-based flow cytometric analysis (reference value: 2.2%); assay type: functional
[11] = target: Cyclin-dependent kinase 1 (Homo sapiens) (UniProt P06493); experiment: Inhibition of CDK1 (unknown origin)
Chain of Cyclin-dependent kinase 1 (Homo sapiens) (P06493 whole entry, looked up): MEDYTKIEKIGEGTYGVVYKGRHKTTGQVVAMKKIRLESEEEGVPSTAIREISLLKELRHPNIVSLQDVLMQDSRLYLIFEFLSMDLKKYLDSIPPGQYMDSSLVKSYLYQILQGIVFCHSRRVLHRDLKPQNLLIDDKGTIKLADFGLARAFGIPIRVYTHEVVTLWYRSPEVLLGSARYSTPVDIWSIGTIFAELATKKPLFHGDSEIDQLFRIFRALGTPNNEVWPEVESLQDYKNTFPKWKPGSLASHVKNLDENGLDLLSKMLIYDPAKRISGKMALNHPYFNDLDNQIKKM

[12] = target: Death-associated protein kinase 3 (Homo sapiens) (UniProt O43293); experiment: Inhibition of DAPK3 (unknown origin)
Chain of Death-associated protein kinase 3 (Homo sapiens) (O43293 whole entry, looked up): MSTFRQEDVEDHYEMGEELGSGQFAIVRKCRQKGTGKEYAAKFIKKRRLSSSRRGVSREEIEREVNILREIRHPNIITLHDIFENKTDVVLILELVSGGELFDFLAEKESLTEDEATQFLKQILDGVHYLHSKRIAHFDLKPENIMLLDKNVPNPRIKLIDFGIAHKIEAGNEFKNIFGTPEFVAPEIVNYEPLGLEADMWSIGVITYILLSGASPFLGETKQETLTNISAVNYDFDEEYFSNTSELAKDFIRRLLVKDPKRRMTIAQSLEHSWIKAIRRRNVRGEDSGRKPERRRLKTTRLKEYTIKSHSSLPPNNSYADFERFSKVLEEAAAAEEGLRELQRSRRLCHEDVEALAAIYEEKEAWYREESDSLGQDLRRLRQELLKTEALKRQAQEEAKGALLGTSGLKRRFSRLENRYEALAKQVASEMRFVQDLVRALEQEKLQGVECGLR

[13] = target: Serine/threonine-protein kinase NIM1 (Homo sapiens) (UniProt Q8IY84); experiment: Inhibition of NIM1 (unknown origin)
Chain of Serine/threonine-protein kinase NIM1 (Homo sapiens) (Q8IY84 whole entry): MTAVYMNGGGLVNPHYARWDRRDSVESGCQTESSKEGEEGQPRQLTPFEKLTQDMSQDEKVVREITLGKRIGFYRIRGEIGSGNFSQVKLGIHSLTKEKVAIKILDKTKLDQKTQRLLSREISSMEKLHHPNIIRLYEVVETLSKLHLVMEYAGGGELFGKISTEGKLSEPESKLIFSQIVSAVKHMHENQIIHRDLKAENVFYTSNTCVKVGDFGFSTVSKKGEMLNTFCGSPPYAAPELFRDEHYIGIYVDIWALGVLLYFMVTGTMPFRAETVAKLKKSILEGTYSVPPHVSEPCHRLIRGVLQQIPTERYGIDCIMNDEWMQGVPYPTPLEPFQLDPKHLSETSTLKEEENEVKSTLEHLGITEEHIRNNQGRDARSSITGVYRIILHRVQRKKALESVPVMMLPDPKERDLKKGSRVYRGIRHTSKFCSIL

[14] = target: T1, Aurora kinase A (Homo sapiens) (UniProt O14965); experiment: Inhibition of Aurora A (unknown origin)
T1 sequence (whole entry): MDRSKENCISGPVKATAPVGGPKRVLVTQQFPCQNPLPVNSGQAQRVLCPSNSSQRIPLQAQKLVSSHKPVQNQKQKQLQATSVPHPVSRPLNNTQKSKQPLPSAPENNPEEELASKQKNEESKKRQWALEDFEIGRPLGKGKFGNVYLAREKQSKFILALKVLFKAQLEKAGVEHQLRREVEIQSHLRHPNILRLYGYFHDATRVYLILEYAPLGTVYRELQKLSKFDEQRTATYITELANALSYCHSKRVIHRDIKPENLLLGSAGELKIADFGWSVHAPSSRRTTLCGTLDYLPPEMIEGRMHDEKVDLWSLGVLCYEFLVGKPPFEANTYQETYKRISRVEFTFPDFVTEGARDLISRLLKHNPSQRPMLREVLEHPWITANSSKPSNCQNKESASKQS

[15] = target: Serine/threonine-protein kinase 38 (Homo sapiens) (UniProt Q15208); experiment: Inhibition of NDR1 (unknown origin)
Chain of Serine/threonine-protein kinase 38 (Homo sapiens) (Q15208 2-465 limits assumed): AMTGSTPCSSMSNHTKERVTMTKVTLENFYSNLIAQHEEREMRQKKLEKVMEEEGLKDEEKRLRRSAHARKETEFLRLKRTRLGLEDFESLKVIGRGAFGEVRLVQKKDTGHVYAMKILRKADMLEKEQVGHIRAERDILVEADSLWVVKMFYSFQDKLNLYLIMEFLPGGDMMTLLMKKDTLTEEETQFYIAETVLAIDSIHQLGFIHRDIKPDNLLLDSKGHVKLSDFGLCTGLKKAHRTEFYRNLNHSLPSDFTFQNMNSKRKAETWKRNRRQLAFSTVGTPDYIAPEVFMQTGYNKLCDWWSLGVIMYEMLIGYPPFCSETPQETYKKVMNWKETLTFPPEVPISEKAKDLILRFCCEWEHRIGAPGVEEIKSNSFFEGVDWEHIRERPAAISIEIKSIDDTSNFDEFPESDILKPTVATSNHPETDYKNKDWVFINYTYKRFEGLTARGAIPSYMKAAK

[16] = target: Serine/threonine-protein kinase Nek4 (Homo sapiens) (UniProt P51957); experiment: Inhibition of NEK4 (unknown origin)
Chain of Serine/threonine-protein kinase Nek4 (Homo sapiens) (P51957 whole entry, looked up): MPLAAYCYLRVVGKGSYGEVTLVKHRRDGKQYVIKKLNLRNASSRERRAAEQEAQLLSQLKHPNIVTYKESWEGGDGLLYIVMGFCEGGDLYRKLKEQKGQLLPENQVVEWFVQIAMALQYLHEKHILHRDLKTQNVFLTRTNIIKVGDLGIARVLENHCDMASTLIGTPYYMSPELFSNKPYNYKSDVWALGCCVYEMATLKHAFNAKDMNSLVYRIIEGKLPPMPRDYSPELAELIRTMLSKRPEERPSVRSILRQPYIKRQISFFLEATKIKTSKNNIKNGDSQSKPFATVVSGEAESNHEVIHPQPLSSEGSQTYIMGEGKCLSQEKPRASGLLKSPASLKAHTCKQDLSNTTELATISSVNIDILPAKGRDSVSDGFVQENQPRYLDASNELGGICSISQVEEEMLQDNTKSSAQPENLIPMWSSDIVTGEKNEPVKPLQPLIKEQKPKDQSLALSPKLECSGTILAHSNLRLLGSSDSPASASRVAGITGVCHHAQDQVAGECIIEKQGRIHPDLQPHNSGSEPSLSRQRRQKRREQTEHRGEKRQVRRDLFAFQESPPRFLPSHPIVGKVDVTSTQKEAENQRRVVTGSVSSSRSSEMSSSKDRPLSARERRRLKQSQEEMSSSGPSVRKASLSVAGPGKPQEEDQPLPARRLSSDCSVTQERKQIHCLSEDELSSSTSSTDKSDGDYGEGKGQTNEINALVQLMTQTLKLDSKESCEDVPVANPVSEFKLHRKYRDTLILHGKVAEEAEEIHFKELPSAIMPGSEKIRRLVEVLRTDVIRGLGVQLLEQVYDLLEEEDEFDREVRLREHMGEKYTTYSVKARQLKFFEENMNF

[17] = target: Serine/threonine-protein kinase pim-2 (Homo sapiens) (UniProt Q9P1W9); experiment: Inhibition of PIM2 (unknown origin)
[18] = target: Serine/threonine-protein kinase PLK2 (Homo sapiens) (UniProt Q9NYY3); experiment: Inhibition of PLK2 (unknown origin)
Chain of Serine/threonine-protein kinase PLK2 (Homo sapiens) (Q9NYY3 whole entry, looked up): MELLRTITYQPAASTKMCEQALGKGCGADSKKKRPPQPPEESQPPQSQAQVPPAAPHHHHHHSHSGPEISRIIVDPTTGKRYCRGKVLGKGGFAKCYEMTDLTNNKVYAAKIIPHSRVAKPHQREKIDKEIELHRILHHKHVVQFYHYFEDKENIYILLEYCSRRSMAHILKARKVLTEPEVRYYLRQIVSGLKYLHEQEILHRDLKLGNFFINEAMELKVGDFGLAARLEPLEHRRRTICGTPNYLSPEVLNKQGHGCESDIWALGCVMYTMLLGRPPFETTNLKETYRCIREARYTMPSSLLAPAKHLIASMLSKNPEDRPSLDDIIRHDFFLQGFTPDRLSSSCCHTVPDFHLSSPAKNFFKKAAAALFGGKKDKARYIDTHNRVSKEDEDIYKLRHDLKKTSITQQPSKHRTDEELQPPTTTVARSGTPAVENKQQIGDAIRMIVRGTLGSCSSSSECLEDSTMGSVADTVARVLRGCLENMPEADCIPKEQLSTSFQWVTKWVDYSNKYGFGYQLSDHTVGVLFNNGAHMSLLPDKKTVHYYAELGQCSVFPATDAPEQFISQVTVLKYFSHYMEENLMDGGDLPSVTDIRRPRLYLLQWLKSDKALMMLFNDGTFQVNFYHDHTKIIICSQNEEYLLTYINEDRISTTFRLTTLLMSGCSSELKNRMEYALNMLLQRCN

[19] = target: Wee1-like protein kinase (Homo sapiens) (UniProt P30291); experiment: Inhibition of WEE1 (unknown origin)
Chain of Wee1-like protein kinase (Homo sapiens) (P30291 whole entry, looked up): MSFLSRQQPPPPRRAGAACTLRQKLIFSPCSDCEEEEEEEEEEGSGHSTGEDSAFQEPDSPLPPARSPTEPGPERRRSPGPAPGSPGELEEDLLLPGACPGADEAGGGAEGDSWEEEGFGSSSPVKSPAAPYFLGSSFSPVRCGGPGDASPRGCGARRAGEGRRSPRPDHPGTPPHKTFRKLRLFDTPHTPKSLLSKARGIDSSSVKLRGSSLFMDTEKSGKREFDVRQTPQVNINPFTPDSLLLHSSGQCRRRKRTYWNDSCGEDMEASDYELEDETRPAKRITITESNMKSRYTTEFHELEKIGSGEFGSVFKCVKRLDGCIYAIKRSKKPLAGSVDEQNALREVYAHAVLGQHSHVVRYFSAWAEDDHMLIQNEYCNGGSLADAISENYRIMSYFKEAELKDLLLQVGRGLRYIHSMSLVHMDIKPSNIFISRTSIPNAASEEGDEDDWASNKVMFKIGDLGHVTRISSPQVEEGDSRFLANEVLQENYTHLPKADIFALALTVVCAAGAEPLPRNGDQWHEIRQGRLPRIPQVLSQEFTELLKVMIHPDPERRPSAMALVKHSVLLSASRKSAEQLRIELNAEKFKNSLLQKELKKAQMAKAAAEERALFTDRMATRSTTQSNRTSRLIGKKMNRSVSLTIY

K562 [20] = experiment: Induction of apoptosis in human K562 cells assessed as increase in PARP1 cleavage after 24 hrs by Immunoblotting; assay type: functional, cell-based
In short: (§2)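 Cells treated 24 h with a range of doses, with 1 μM doxorubicin as control. Cells were harvested into Laemmli buffer, run on SDS-PAGE and blotted to nitrocellulose. Membranes were probed overnight with primary antibodies (PARP, Ser139-phospho-H2AX, Bcl-2, β-actin loading control), then peroxidase secondaries, with ECL detection on a CCD imager.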

MCF7 [21] = experiment: Induction of apoptosis in human MCF7 cells assessed as increase in PARP1 cleavage after 24 hrs by Immunoblotting; assay type: functional, cell-based; in short: as §2
K562 [22] = experiment: Induction of apoptosis in human K562 cells assessed as increase in gammaH2AX level at 1.25 to 20 uM after 24 hrs by immunoblotting; assay type: functional, cell-based; in short: as §2
MCF7 [23] = experiment: Induction of apoptosis in human MCF7 cells assessed as increase in gammaH2AX level at 1.25 to 20 uM after 24 hrs by immunoblotting; assay type: functional, cell-based; in short: as §2
MCF7 [24] = experiment: Induction of apoptosis in human MCF7 cells assessed as increase in phosphorylated Bcl2 level at 1.25 to 20 uM after 24 hrs by immunoblotting; assay type: functional, cell-based; in short: as §2
[25] = target: Serine/threonine-protein kinase Nek6 (Homo sapiens) (UniProt Q9HC98); experiment: Inhibition of NEK6 (unknown origin)
Chain of Serine/threonine-protein kinase Nek6 (Homo sapiens) (Q9HC98 whole entry): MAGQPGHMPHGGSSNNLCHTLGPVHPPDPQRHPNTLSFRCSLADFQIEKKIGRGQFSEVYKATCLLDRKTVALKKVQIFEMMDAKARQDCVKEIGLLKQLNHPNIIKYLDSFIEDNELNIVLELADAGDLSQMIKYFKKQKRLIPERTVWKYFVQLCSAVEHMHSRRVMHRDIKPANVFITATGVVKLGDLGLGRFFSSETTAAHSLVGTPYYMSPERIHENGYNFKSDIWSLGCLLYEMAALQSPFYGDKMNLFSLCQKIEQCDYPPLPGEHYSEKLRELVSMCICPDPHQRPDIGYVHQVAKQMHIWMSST

[26] = target: Serine/threonine-protein kinase PLK3 (Homo sapiens) (UniProt Q9H4B4); experiment: Inhibition of PLK3 (unknown origin)
Chain of Serine/threonine-protein kinase PLK3 (Homo sapiens) (Q9H4B4 whole entry, looked up): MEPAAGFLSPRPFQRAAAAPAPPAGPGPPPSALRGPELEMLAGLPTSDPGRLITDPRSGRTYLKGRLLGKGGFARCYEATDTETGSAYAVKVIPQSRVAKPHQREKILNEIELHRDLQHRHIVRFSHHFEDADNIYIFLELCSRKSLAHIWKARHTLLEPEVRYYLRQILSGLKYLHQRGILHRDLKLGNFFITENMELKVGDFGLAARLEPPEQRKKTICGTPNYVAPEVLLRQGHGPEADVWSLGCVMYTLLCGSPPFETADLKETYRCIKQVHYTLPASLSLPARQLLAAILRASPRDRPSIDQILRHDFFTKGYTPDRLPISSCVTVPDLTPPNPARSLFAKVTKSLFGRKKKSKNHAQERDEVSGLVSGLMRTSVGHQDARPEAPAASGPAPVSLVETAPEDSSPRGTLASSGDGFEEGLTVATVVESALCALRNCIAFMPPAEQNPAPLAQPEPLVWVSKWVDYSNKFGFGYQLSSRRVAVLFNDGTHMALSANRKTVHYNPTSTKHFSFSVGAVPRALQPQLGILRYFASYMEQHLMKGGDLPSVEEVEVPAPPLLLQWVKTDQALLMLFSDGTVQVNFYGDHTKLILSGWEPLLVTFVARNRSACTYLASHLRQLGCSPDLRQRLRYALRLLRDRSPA

GI50 (MCF7 [1]): 11.8 µM
inhibition [11]: inactive
inhibition [13]: inactive
inhibition [14]: inactive
inhibition [15]: inactive
inhibition [16]: inactive
inhibition [17]: inactive
inhibition [18]: inactive
inhibition [19]: inactive
inhibition [25]: inactive
inhibition [26]: inactive
SMILES: CCCCCc1cc2nn(-c3ccccc3)cc2cn1
Activity (K562 [2]): 35.4%
Activity (K562 [3]): 3.3%
Activity (K562 [4]): 82%
Activity (MCF7 [5]): 50.3%
Activity (MCF7 [6]): 18.1%
Activity (MCF7 [7]): 26.3%
Activity (MCF7 [8]): 55.6%
Activity (K562 [9]): Dose-dependent effect
Activity (K562 [10]): 20.4%
inhibition [12]: inactive
Activity (K562 [20]): Dose-dependent effect
Activity (MCF7 [21]): Dose-dependent effect
Activity (K562 [22]): Active
Activity (MCF7 [23]): Active
Activity (MCF7 [24]): Active
